Activity calls are given as the source filed them. No cut-off for these calls is given here.
Assays:
Format in all cases: cell-based
SK-N-BE(2) = experiment: Cytotoxicity against human SKNBE2 cells assessed as reduction in cell viability at 0.244 to 15.63 uM incubated for 18 hrs by Cell titer-glo assay; conditions: dose 0.244-15.63 µM
Outline: (§1)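 Cells seeded at 1.5 million per 10-cm dish. Next day they were replated at 10,000 cells/well and rested 4 h. Ligand or vehicle (water, ethanol or DMSO, by ligand) was added in dose-response format in quadruplicate. After 18 h, viability was read by CellTiter-Glo luminescence. Data are mean ± s.e.m., generally representative of 2 independent experiments. One-way ANOVA versus vehicle.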

HEK-293T = experiment: Cytotoxicity against human HEK293T cells assessed as reduction in cell viability at 0.244 to 15.63 microM incubated for 18 hrs by Cell titer-glo assay; conditions: dose 0.244-15.63 µM; outline: as §1
PC-12 [1] = experiment: Cytotoxicity against rat PC-12 cells assessed as reduction in cell viability at 0.244 to 15.63 microM incubated for 18 hrs by Cell titer-glo assay; conditions: pc-12, 18 h, dose 0.244-15.63 µM; outline: as §1
SKNBE2 = experiment: Modulation of Gal4-fused VP16 expressed in SKNBE(2) cells co-transfected with UAS repoter gene assessed as decrease in luciferase activity at 0.244 to 15.63 uM incubated for 18 hrs by luciferase reporter gene assay; conditions: Human alphaherpesvirus 2, filed as modulator, dose 0.244-15.63 µM
Outline: (§2)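 Cells in 10-cm dishes were transfected with Gal4-VP16 expression plasmid (2 μg) plus 5xUAS-luciferase reporter (2 μg) for 18 h. They were replated at 10,000 cells/well for 4 h, then given ligand or vehicle (water, ethanol or DMSO) in quadruplicate for 18 h. Luciferase was read with Britelite Plus. Fold change is versus vehicle-treated cells, with one-way ANOVA versus vehicle.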

PC-12 [2] = experiment: Modulation of Gal4-fused VP16 expressed in PC12 cells co-transfected with UAS repoter gene assessed as decrease in luciferase activity at 0.244 to 15.63 uM incubated for 18 hrs by luciferase reporter gene assay; conditions: Human alphaherpesvirus 2, filed as modulator, dose 0.244-15.63 µM; outline: as §2
HEK293T = experiment: Modulation of Gal4-fused VP16 expressed in HEK293T cells co-transfected with UAS repoter gene assessed as decrease in luciferase activity at 0.244 to 15.63 uM incubated for 18 hrs by luciferase reporter gene assay; conditions: Human alphaherpesvirus 2, filed as modulator, dose 0.244-15.63 µM; outline: as §2
[3] = molecular target: Nuclear receptor subfamily 4 group A member 2 (Homo sapiens) (UniProt P43354); experiment: Modulation of full length human Nurr1 expressed in SKNBE(2) cells co-transfected with RXRalpha and luciferase reporter plasmid harboring NBRE response element at 0.244 to 15.63 uM incubated for 18 by luciferase reporter gene assay; conditions: SKNBE2, dose 0.244-15.63 µM
Sequence of Nuclear receptor subfamily 4 group A member 2 (Homo sapiens) (P43354 whole entry): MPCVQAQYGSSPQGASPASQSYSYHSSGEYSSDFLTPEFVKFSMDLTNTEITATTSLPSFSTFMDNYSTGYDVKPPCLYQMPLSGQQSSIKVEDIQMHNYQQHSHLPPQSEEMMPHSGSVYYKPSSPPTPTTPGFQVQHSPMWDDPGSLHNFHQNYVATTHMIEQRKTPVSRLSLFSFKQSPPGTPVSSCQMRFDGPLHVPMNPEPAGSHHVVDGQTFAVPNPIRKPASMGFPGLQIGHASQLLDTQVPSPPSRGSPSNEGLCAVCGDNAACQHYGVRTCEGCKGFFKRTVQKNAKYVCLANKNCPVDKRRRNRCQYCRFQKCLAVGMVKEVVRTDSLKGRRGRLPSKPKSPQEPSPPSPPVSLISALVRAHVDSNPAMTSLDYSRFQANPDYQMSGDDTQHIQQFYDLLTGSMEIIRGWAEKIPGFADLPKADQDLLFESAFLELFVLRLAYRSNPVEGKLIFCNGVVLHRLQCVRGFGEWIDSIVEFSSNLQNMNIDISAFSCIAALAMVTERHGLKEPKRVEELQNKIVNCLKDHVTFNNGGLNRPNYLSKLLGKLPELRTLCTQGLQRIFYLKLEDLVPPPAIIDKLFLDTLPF
Outline: (§3)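 SK-N-BE(2)-C cells were kept in 1:1 EMEM/F12 with 10% FBS at 37°C and 5% CO2. They were cotransfected with full-length Nurr1 (1 μg), full-length RXRα (1 μg) and 3xNBRE- or 3xNurRE-luc reporter (6 μg) for 18 h, replated at 10,000 cells/well for 4 h, and then treated with ligand or vehicle in quadruplicate for 18 h. The readout was luciferase luminescence as fold over vehicle, reported as mean ± s.e.m. (n=4) from 2 independent experiments, one-way ANOVA.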

[4] = molecular target: Nuclear receptor subfamily 4 group A member 2 (Homo sapiens) (UniProt P43354); experiment: Modulation of full length human Nurr1 expressed in SKNBE(2) cells co-transfected with RXRalpha and luciferase reporter plasmid harboring NurRE response element at 0.244 to 15.63 uM incubated for 18 by luciferase reporter gene assay; conditions: SKNBE2, dose 0.244-15.63 µM, time 18.0 hrs; outline: as §3
[5] = molecular target: Nuclear receptor subfamily 4 group A member 2 (Homo sapiens) (UniProt P43354); experiment: Modulation of full length human Nurr1 expressed in PC12 cells co-transfected with RXRalpha and luciferase reporter plasmid harboring NBRE response element at 0.244 to 15.63 uM incubated for 18 by luciferase reporter gene assay; conditions: PC-12, dose 0.244-15.63 µM, time 18.0 hrs
Outline: (§4)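 PC12 cells were grown at 37°C and 5% CO2 in […] medium with 15% horse serum and 2.5% FBS. They were transfected with full-length Nurr1 (1 μg) plus full-length RXRα (1 μg) and 3xNBRE- or 3xNurRE-luciferase reporter (6 μg) for 18 h, then replated at 10,000 cells/well for 4 h. Ligand or vehicle (water, ethanol or DMSO) was added in quadruplicate for 18 h. Luminescence was read as fold change over vehicle. Results are mean ± s.e.m., n=4, from 2 independent experiments, analysed by one-way ANOVA against vehicle.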

[6] = molecular target: Nuclear receptor subfamily 4 group A member 2 (Homo sapiens) (UniProt P43354); experiment: Modulation of full length human Nurr1 expressed in PC12 cells co-transfected with RXRalpha and luciferase reporter plasmid harboring NurRE response element at 0.244 to 15.63 uM incubated for 18 by luciferase reporter gene assay; conditions: PC-12, dose 0.244-15.63 µM, time 18.0 hrs; outline: as §4
[7] = molecular target: Nuclear receptor subfamily 4 group A member 2 (Homo sapiens) (UniProt P43354); experiment: Modulation of full length human Nurr1 expressed in HEK293T cells co-transfected with RXRalpha and luciferase reporter plasmid harboring NBRE response element at 0.244 to 15.63 uM incubated for 18 by luciferase reporter gene assay; conditions: dose 0.244-15.63 µM, time 18.0 hrs
Outline: (§5)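 Full-length Nurr1 plasmid, alone (2 μg) or 1 μg plus full-length RXRα (1 μg), cotransfected with 3xNBRE- or 3xNurRE-luciferase reporter (6 μg) using Lipofectamine 2000, 18 h. Cells replated at 10,000/well for 4 h. Four ligand concentrations, or vehicle (water, ethanol or DMSO), added in quadruplicate for 18 h. Luciferase read. Fold change vs vehicle, mean ± s.e.m., one-way ANOVA vs vehicle.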

[8] = molecular target: Nuclear receptor subfamily 4 group A member 2 (Homo sapiens) (UniProt P43354); experiment: Modulation of full length human Nurr1 expressed in HEK293T cells co-transfected with RXRalpha and luciferase reporter plasmid harboring NurRE response element at 0.244 to 15.63 uM incubated for 18 by luciferase reporter gene assay; conditions: dose 0.244-15.63 µM, time 18.0 hrs; outline: as §5
[9] = molecular target: Nuclear receptor subfamily 4 group A member 2 (Homo sapiens) (UniProt P43354); experiment: Modulation of full length human Nurr1 expressed in SKNBE(2) cells co-transfected with luciferase reporter plasmid harboring NurRE response element at 0.244 to 15.63 uM incubated for 18 by luciferase reporter gene assay; conditions: SKNBE2, dose 0.244-15.63 µM, time 18.0 hrs
[10] = molecular target: Nuclear receptor subfamily 4 group A member 2 (Homo sapiens) (UniProt P43354); experiment: Modulation of full length human Nurr1 expressed in SKNBE(2) cells co-transfected with luciferase reporter plasmid harboring NBRE response element at 0.244 to 15.63 uM incubated for 18 by luciferase reporter gene assay; conditions: SKNBE2, dose 0.244-15.63 µM
[11] = molecular target: Nuclear receptor subfamily 4 group A member 2 (Homo sapiens) (UniProt P43354); experiment: Modulation of full length human Nurr1 expressed in PC12 cells co-transfected with luciferase reporter plasmid harboring NurRE response element at 0.244 to 15.63 uM incubated for 18 by luciferase reporter gene assay; conditions: PC-12, dose 0.244-15.63 µM
Outline: (§6)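 Here PC12 cells (FK-12 medium, 15% horse serum, 2.5% FBS, 37°C, 5% CO2) received full-length Nurr1 (2 μg) without RXRα, plus 3xNBRE- or 3xNurRE-luciferase reporter (6 μg), for 18 h. Cells were replated at 10,000/well for 4 h, then treated with ligand or vehicle in quadruplicate for 18 h. Luciferase luminescence was normalized to vehicle-treated cells. Results are mean ± s.e.m. (n=4) from 2 independent experiments, with one-way ANOVA against vehicle.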

[12] = molecular target: Nuclear receptor subfamily 4 group A member 2 (Homo sapiens) (UniProt P43354); experiment: Modulation of full length human Nurr1 expressed in PC12 cells co-transfected with luciferase reporter plasmid harboring NBRE response element at 0.244 to 15.63 uM incubated for 18 by luciferase reporter gene assay; conditions: PC-12, dose 0.244-15.63 µM, time 18.0 hrs; outline: as §6
[13] = molecular target: Nuclear receptor subfamily 4 group A member 2 (Homo sapiens) (UniProt P43354); experiment: Modulation of full length human Nurr1 expressed in HEK293T cells co-transfected with luciferase reporter plasmid harboring NBRE response element at 0.244 to 15.63 uM incubated for 18 by luciferase reporter gene assay; conditions: dose 0.244-15.63 µM, time 18.0 hrs; outline: as §5
[14] = molecular target: Nuclear receptor subfamily 4 group A member 2 (Homo sapiens) (UniProt P43354); experiment: Modulation of full length human Nurr1 expressed in HEK293T cells co-transfected with luciferase reporter plasmid harboring NurRE response element at 0.244 to 15.63 uM incubated for 18 by luciferase reporter gene assay; conditions: dose 0.244-15.63 µM, time 18.0 hrs; outline: as §5

Activity [3]: inactive | Activity [4]: inactive | Activity [5]: inactive | Activity [6]: inactive | Activity [7]: inactive | Activity [8]: inactive | Activity [9]: inactive | Activity [10]: inactive | Activity [11]: inactive | Activity [12]: inactive | Activity [13]: inactive | Activity [14]: inactive
Compound: CCCCCCCC(=O)c1cc(OC)c(OC)c(OC)c1CC(=O)OCC
Activity (SK-N-BE(2)): Toxic | Activity (HEK-293T): Toxic | Activity (PC-12 [1]): Toxic | Activity (SKNBE2): Active | Activity (PC-12 [2]): Active | Activity (HEK293T): Active

Source: ChEMBL document CHEMBL5030505, “Assessment of NR4A Ligands That Directly Bind and Modulate the Orphan Nuclear Receptor Nurr1” (J Med Chem, 2020)
